Test system: HEK-293T
Experiment: Multiplex assay against HEK293T;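 on Population Tubulin-Different-Phenotype (%): share of the cells with healthy nuclei that show this phenotype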
Type: toxicity, cell-based
Conditions: human
Procedure, shortened: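 Live cells were stained at seeding with Hoechst33342, BioTracker Green Microtubule Cytoskeleton Dye, MitoTracker Red and Annexin V Alexa Fluor 680, then imaged on a CQ1 microscope at 37°C and 5% CO2 after compound addition. CellPathfinder machine-learning gating split cells into Hoechst high-intensity objects or normal cells. Normal cells were split into healthy, pyknosed or fragmented nuclei, and pyknosed cells into mitotic or apoptotic. Tubulin, mitochondrial-mass and membrane-permeability phenotypes are per cents of healthy-nucleus cells.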

[1] = 12 h, 1 µM, compound concentration 1 uM, replicate 1
[2] = 12 h, 1 µM, compound concentration 1 uM, replicate 2
[3] = 12 h, 10 µM, compound concentration 10 uM, replicate 1
[4] = 12 h, 10 µM, compound concentration 10 uM, replicate 2
[5] = 24 h, 1 µM, compound concentration 1 uM, replicate 1
[6] = 24 h, 1 µM, compound concentration 1 uM, replicate 2
[7] = 24 h, 10 µM, compound concentration 10 uM, replicate 1
[8] = 24 h, 10 µM, compound concentration 10 uM, replicate 2
[9] = 48 h, 1 µM, compound concentration 1 uM, replicate 1
[10] = 48 h, 1 µM, compound concentration 1 uM, replicate 2
[11] = 48 h, 10 µM, compound concentration 10 uM, replicate 1
[12] = 48 h, 10 µM, compound concentration 10 uM, replicate 2

Structure (SMILES): CN1CCN(Cc2ccc(Nc3ncc(Cl)c(Nc4ccccc4S(=O)(=O)N(C)C)n3)cc2)CC1 [DUBERMATINIB]
- Population Apoptotic (%) [1]: 48%
- Population Fragmented Nuclei (%) [1]: 14%
- Population Healthy Nuclei (%) [1]: 42%
- Population Hoechst High Intensity Objects (%) [1]: 12%
- Population Membrane Permeable-Phenotype (%) [1]: 0%
- Population Mitochondria Different-Phenotype (%) [1]: 72%
- Population Mitotic Cells (%) [1]: 51%
- Population Normal (%) [1]: 87%
- Population Pyknosed Nuclei (%) [1]: 42%
- Population Tubulin-Different-Phenotype (%) [1]: 35%
- Total Cell Count [1]: 297
- Population Apoptotic (%) [2]: 13%
- Population Fragmented Nuclei (%) [2]: 8%
- Population Healthy Nuclei (%) [2]: 55%
- Population Hoechst High Intensity Objects (%) [2]: 2%
- Population Membrane Permeable-Phenotype (%) [2]: 5%
- Population Mitochondria Different-Phenotype (%) [2]: 14%
- Population Mitotic Cells (%) [2]: 86%
- Population Normal (%) [2]: 97%
- Population Pyknosed Nuclei (%) [2]: 35%
- Population Tubulin-Different-Phenotype (%) [2]: 14%
- Total Cell Count [2]: 174
- Population Apoptotic (%) [3]: 62%
- Population Fragmented Nuclei (%) [3]: 11%
- Population Healthy Nuclei (%) [3]: 40%
- Population Hoechst High Intensity Objects (%) [3]: 18%
- Population Membrane Permeable-Phenotype (%) [3]: 1%
- Population Mitochondria Different-Phenotype (%) [3]: 96%
- Population Mitotic Cells (%) [3]: 38%
- Population Normal (%) [3]: 81%
- Population Pyknosed Nuclei (%) [3]: 47%
- Population Tubulin-Different-Phenotype (%) [3]: 88%
- Total Cell Count [3]: 258
- Population Apoptotic (%) [4]: 16%
- Population Fragmented Nuclei (%) [4]: 14%
- Population Healthy Nuclei (%) [4]: 59%
- Population Hoechst High Intensity Objects (%) [4]: 4%
- Population Membrane Permeable-Phenotype (%) [4]: 2%
- Population Mitochondria Different-Phenotype (%) [4]: 32%
- Population Mitotic Cells (%) [4]: 83%
- Population Normal (%) [4]: 95%
- Population Pyknosed Nuclei (%) [4]: 26%
- Population Tubulin-Different-Phenotype (%) [4]: 33%
- Total Cell Count [4]: 214
- Population Apoptotic (%) [5]: 53%
- Population Fragmented Nuclei (%) [5]: 15%
- Population Healthy Nuclei (%) [5]: 45%
- Population Hoechst High Intensity Objects (%) [5]: 10%
- Population Membrane Permeable-Phenotype (%) [5]: 0%
- Population Mitochondria Different-Phenotype (%) [5]: 59%
- Population Mitotic Cells (%) [5]: 46%
- Population Normal (%) [5]: 89%
- Population Pyknosed Nuclei (%) [5]: 39%
- Population Tubulin-Different-Phenotype (%) [5]: 31%
- Total Cell Count [5]: 290
- Population Apoptotic (%) [6]: 27%
- Population Fragmented Nuclei (%) [6]: 19%
- Population Healthy Nuclei (%) [6]: 69%
- Population Hoechst High Intensity Objects (%) [6]: 3%
- Population Membrane Permeable-Phenotype (%) [6]: 16%
- Population Mitochondria Different-Phenotype (%) [6]: 5%
- Population Mitotic Cells (%) [6]: 72%
- Population Normal (%) [6]: 96%
- Population Pyknosed Nuclei (%) [6]: 11%
- Population Tubulin-Different-Phenotype (%) [6]: 17%
- Total Cell Count [6]: 206
- Population Apoptotic (%) [7]: 69%
- Population Fragmented Nuclei (%) [7]: 15%
- Population Healthy Nuclei (%) [7]: 33%
- Population Hoechst High Intensity Objects (%) [7]: 18%
- Population Mitochondria Different-Phenotype (%) [7]: 88%
- Population Mitotic Cells (%) [7]: 30%
- Population Normal (%) [7]: 81%
- Population Pyknosed Nuclei (%) [7]: 50%
- Population Tubulin-Different-Phenotype (%) [7]: 80%
- Total Cell Count [7]: 270
- Population Apoptotic (%) [8]: 28%
- Population Fragmented Nuclei (%) [8]: 19%
- Population Healthy Nuclei (%) [8]: 42%
- Population Hoechst High Intensity Objects (%) [8]: 6%
- Population Membrane Permeable-Phenotype (%) [8]: 1%
- Population Mitochondria Different-Phenotype (%) [8]: 21%
- Population Mitotic Cells (%) [8]: 71%
- Population Normal (%) [8]: 93%
- Population Pyknosed Nuclei (%) [8]: 38%
- Population Tubulin-Different-Phenotype (%) [8]: 25%
- Total Cell Count [8]: 222
- Population Apoptotic (%) [9]: 60%
- Population Fragmented Nuclei (%) [9]: 26%
- Population Healthy Nuclei (%) [9]: 51%
- Population Hoechst High Intensity Objects (%) [9]: 10%
- Population Membrane Permeable-Phenotype (%) [9]: 4%
- Population Mitochondria Different-Phenotype (%) [9]: 26%
- Population Mitotic Cells (%) [9]: 39%
- Population Normal (%) [9]: 89%
- Population Pyknosed Nuclei (%) [9]: 22%
- Population Tubulin-Different-Phenotype (%) [9]: 24%
- Total Cell Count [9]: 316
- Population Apoptotic (%) [10]: 38%
- Population Fragmented Nuclei (%) [10]: 21%
- Population Healthy Nuclei (%) [10]: 73%
- Population Hoechst High Intensity Objects (%) [10]: 6%
- Population Membrane Permeable-Phenotype (%) [10]: 20%
- Population Mitochondria Different-Phenotype (%) [10]: 1%
- Population Mitotic Cells (%) [10]: 61%
- Population Normal (%) [10]: 93%
- Population Pyknosed Nuclei (%) [10]: 5%
- Population Tubulin-Different-Phenotype (%) [10]: 17%
- Total Cell Count [10]: 259
- Population Apoptotic (%) [11]: 65%
- Population Healthy Nuclei (%) [11]: 24%
- Population Hoechst High Intensity Objects (%) [11]: 15%
- Population Membrane Permeable-Phenotype (%) [11]: 0%
- Population Mitochondria Different-Phenotype (%) [11]: 83%
- Population Mitotic Cells (%) [11]: 34%
- Population Normal (%) [11]: 84%
- Population Pyknosed Nuclei (%) [11]: 58%
- Population Tubulin-Different-Phenotype (%) [11]: 70%
- Total Cell Count [11]: 267
- Population Apoptotic (%) [12]: 29%
- Population Fragmented Nuclei (%) [12]: 17%
- Population Healthy Nuclei (%) [12]: 36%
- Population Hoechst High Intensity Objects (%) [12]: 6%
- Population Membrane Permeable-Phenotype (%) [12]: 2%
- Population Mitochondria Different-Phenotype (%) [12]: 32%
- Population Mitotic Cells (%) [12]: 70%
- Population Normal (%) [12]: 93%
- Population Pyknosed Nuclei (%) [12]: 46%
- Population Tubulin-Different-Phenotype (%) [12]: 35%
- Total Cell Count [12]: 210
